Columns and labels:
preformed Aβ1–42 fibrils [1] = molecular target: T1, preformed Aβ1–42 fibrils (Homo sapiens, UniProt P05067); test: Aβ1–42 disaggregation assay; assay type: biochemical
How it was run: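 Fibrils preformed by incubating 20 μM recombinant human Aβ1–42 with 5 μM ThT in PBS buffer (pH 7.40), 37°C, 24 h. Test compound then added at final 10, 2, 0.4, 0.08 μM, or DMSO control, and incubated a further 7 h at 37°C. ThT fluorescence read every 2.5 min (ex 460/em 508 nm). EC50 from curves of percent change in ThT intensity versus concentration. Four independent experiments, duplicate samples; mean ± SEM.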

Aβ1–42 fibrils = Aβ1–42 fibrils (Homo sapiens, UniProt P05067); test: SDS-PAGE electrophoresis and immunoblotting with anti-Aβ antibody 6E10; details: 25 μM fibrils with 25 μM amentoflavone, glutaraldehyde cross-linked
Sequence of Aβ1–42 fibrils (P05067 672-713): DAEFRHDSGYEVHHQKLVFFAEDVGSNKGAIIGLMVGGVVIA

[2] = molecular target: Recombinant human Aβ1–42 peptide (Homo sapiens, UniProt P05067); test: Aβ1–42 aggregation assay; assay type: biochemical
Sequence of Recombinant human Aβ1–42 peptide (P05067 672-713): as above
How it was run: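 Recombinant human Aβ1–42 (HFIP-treated) dissolved in DMSO, diluted into PBS (50 mM NaH2PO4, 100 mM NaCl, pH 7.40); final 20 μM Aβ1–42 with 5 μM ThT ± test compound at 10, 2, 0.4, 0.08 μM (from 10 mM DMSO stocks). Incubated 37°C for 24 h; ThT fluorescence read every 10 min, ex 460/em 508 nm. IC50 from concentration-response curves; mean ± SEM, 4 independent experiments.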

preformed Aβ1–42 fibrils [3] = molecular target: T1, preformed Aβ1–42 fibrils; test: Atomic force microscopy imaging of preformed Aβ1–42 fibrils; details: 25 μM fibrils with 25 μM amentoflavone, 1 h

T1 sequence (P05067 672-713): as above

| Compound | EC50 (preformed Aβ1–42 fibrils [1]) | Time to decline of ThT fluorescent intensity after addition (preformed Aβ1–42 fibrils [1]; concentration-dependent decline, preformed Aβ1–42 fibrils) | Time to lowering of ThT fluorescent intensity after the treatment (preformed Aβ1–42 fibrils [1]; concentration-dependent, preformed Aβ1–42 fibrils) | IC50 [2] | Conversion of Aβ1–42 fibrils to oligomers and monomers (immunoblot) (Aβ1–42 fibrils) | Structural change of preformed Aβ1–42 fibrils (AFM) (preformed Aβ1–42 fibrils [3]) |
| --- | --- | --- | --- | --- | --- | --- |
| O=c1cc(-c2ccc(O)c(-c3c(O)cc(O)c4c(=O)cc(-c5ccc(O)cc5)oc34)c2)oc2cc(O)cc(O)c12 [Amentoflavone, amentoflavone] | 590 ± 190 nM | ≤ 30 min | ≤ 1 h | 260 ± 30 nM | did not increase the conversion of Aβ1–42 fibrils to oligomers and monomers | conformational changes of the fibrils into amorphous Aβ1–42 aggregates |
| COc1ccc(-c2cc(=O)c3c(O)cc(O)cc3o2)cc1-c1c(O)cc(O)c2c(=O)cc(-c3ccc(O)cc3)oc12 [Bilobetin, bilobetin] | 2450 ± 1280 nM |  |  | 1530 ± 200 nM |  |  |
| COc1cc(O)c2c(=O)cc(-c3ccc(OC)c(-c4c(O)cc(O)c5c(=O)cc(-c6ccc(O)cc6)oc45)c3)oc2c1 [Ginkgetin, ginkgetin] | 6810 ± 4080 nM |  |  | 4920 ± 1310 nM |  |  |
| COc1ccc(-c2cc(=O)c3c(O)cc(O)c(-c4cc(-c5cc(=O)c6c(O)cc(O)cc6o5)ccc4OC)c3o2)cc1 [Isoginkgetin, isoginkgetin] | > 10000 nM |  |  | 1800 ± 380 nM |  |  |

Now from value to compound, other results behind:

| EC50 (preformed Aβ1–42 fibrils [1]) | Time to decline of ThT fluorescent intensity after addition (preformed Aβ1–42 fibrils [1]; concentration-dependent decline, preformed Aβ1–42 fibrils) | Time to lowering of ThT fluorescent intensity after the treatment (preformed Aβ1–42 fibrils [1]; concentration-dependent, preformed Aβ1–42 fibrils) | IC50 [2] | Compound | Conversion of Aβ1–42 fibrils to oligomers and monomers (immunoblot) (Aβ1–42 fibrils) | Structural change of preformed Aβ1–42 fibrils (AFM) (preformed Aβ1–42 fibrils [3]) |
| --- | --- | --- | --- | --- | --- | --- |
| 2040 ± 790 nM |  |  | 290 ± 10 nM | COc1cc(O)c2c(=O)cc(-c3ccc(O)c(-c4c(O)cc(O)c5c(=O)cc(-c6ccc(O)cc6)oc45)c3)oc2c1 [Sequoiaflavone] |  |  |
| > 10000 nM |  |  | 8700 ± 1210 nM | COc1cc(O)c2c(=O)cc(-c3ccc(O)cc3)oc2c1-c1cc(-c2cc(=O)c3c(O)cc(O)cc3o2)ccc1O [Sotetsuflavone, sotetsuflavone] |  |  |

Source: publication PMC7059817 (Biomolecules & Therapeutics, 2019)
